ChEMBL document CHEMBL1140872, “Discovery of a potent and selective inhibitor for human carbonyl reductase 1 from propionate scanning applied to the macrolide zearalenone” (Bioorg Med Chem, 2009)

Tests used:
[1] = target: T1, Carbonyl reductase [NADPH] 1 (Homo sapiens) (UniProt P16152); assay: Binding affinity to human recombinant carbonyl reductase 1 expressed in Escherichia coli assessed as thermal shift by differential scanning fluorimetry in presence of NADPH
T1 sequence (whole entry): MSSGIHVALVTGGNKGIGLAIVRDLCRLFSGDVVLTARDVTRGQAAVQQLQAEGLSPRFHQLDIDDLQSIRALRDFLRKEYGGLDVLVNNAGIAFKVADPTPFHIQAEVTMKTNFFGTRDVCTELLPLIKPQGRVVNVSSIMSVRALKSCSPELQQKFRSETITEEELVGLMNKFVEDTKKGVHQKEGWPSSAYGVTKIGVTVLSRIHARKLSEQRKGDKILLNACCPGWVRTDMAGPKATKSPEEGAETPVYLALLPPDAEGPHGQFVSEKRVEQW
In short: (§1)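 Thermal-shift (DSF) binding assay with purified recombinant catalytic domains or proteins carrying an N- or C-terminal His6 tag or GST fusion. Purity was >95% by SDS/PAGE and identity was confirmed by MS. Protein was at 2 µM final in 10 mM HEPES pH 7.5 and 150 mM NaCl. Tm shift is reported, with 2 °C as the threshold for binding.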

[2] = target: Serine/threonine-protein kinase PAK 6 (Homo sapiens) (UniProt Q9NQU5); assay: Binding affinity to human recombinant PAK6 expressed in Escherichia coli assessed as thermal shift by differential scanning fluorimetry; in short: as §1
[3] = target: T2, Carbonyl reductase [NADPH] 3 (Homo sapiens) (UniProt O75828); assay: Binding affinity to human recombinant carbonyl reductase 3 expressed in Escherichia coli assessed as thermal shift by differential scanning fluorimetry in presence of NADPH; in short: as §1
T2 sequence (whole entry): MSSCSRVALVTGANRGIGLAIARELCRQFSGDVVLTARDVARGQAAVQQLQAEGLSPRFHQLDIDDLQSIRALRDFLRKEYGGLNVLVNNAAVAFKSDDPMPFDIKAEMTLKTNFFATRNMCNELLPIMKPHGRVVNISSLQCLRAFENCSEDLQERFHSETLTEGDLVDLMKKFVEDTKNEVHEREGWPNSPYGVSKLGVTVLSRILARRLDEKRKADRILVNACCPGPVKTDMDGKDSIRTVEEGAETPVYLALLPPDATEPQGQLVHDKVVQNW

[4] = target: T1, Carbonyl reductase [NADPH] 1 (Homo sapiens); assay: Binding affinity to human recombinant carbonyl reductase 1 expressed in Escherichia coli assessed as thermal shift by differential scanning fluorimetry in absence of cofactor; in short: as §1
[5] = target: T3, Mitogen-activated protein kinase kinase kinase 5 (Homo sapiens) (UniProt Q99683); assay: Binding affinity to human recombinant MAP3K5 expressed in Escherichia coli assessed as thermal shift by differential scanning fluorimetry; in short: as §1
T3 sequence (whole entry): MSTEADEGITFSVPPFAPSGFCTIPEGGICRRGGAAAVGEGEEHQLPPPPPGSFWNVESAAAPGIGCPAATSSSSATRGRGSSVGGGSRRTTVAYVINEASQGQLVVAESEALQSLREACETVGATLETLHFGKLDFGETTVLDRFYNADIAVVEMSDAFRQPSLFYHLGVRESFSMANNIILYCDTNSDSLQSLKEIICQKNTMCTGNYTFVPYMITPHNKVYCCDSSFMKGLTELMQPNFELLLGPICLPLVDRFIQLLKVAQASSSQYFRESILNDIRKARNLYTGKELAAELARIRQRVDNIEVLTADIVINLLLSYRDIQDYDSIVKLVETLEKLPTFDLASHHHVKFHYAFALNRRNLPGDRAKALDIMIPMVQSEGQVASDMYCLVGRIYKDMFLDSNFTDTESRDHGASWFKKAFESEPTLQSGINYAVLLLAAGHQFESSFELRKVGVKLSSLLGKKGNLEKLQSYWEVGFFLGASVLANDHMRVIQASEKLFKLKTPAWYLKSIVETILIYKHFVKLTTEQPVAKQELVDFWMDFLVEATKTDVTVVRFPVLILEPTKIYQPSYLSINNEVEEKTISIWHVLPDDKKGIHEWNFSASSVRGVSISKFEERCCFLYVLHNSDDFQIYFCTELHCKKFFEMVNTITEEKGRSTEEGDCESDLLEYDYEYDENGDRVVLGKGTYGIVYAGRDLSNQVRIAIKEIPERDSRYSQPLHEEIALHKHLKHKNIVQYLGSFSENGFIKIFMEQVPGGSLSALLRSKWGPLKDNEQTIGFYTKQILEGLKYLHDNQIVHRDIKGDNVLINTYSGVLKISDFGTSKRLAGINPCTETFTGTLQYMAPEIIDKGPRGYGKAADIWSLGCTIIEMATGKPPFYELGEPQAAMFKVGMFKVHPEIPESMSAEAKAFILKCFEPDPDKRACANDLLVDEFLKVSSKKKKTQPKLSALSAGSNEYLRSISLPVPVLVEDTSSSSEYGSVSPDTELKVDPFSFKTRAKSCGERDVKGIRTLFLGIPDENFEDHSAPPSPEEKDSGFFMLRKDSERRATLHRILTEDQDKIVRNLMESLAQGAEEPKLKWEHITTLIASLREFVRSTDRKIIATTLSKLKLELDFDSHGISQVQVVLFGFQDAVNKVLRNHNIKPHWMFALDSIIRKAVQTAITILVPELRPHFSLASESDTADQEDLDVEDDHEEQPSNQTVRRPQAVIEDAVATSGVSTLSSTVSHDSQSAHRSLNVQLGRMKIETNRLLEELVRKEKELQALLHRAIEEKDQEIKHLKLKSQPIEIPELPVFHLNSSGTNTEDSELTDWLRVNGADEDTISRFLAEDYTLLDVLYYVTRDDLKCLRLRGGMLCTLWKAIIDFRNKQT

[6] = target: T2, Carbonyl reductase [NADPH] 3 (Homo sapiens); assay: Binding affinity to human recombinant carbonyl reductase 3 expressed in Escherichia coli assessed as thermal shift by differential scanning fluorimetry in presence of NADP+; in short: as §1

Measured: Tm

Serine/threonine-protein kinase PAK 6 (Homo sapiens), sequence (Q9NQU5 whole entry, looked up): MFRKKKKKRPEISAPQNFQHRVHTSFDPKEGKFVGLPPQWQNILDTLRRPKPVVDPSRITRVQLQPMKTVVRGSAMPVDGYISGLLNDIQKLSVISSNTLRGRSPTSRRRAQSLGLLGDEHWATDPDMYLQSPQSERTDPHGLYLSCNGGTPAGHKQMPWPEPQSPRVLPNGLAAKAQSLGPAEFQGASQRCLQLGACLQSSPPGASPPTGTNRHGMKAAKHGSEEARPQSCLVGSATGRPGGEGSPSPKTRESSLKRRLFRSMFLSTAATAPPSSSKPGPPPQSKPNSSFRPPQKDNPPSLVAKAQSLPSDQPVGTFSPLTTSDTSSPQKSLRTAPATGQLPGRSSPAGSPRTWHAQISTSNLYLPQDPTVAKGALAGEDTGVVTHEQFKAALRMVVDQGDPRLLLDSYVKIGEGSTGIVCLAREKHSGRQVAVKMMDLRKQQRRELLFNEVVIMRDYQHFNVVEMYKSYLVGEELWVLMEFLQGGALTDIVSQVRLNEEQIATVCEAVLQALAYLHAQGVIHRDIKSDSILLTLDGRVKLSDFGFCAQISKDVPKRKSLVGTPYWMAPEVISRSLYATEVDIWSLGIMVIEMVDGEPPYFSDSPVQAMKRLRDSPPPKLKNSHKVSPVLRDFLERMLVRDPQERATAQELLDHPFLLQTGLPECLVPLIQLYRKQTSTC

COc1cc2c(c(OC)c1)C(=O)O[C@@H](C)CCCC(=O)[C@@H](C)CC/C=C/2
< 2 °C: all assays above

C[C@H]1CCCC(=O)CCC/C=C/c2cc(O)cc(O)c2C(=O)O1
< 2 °C: all assays above

COC1=C2C[C@@H](C)C[C@H](OC)[C@H](O)[C@@H](C)/C=C(\C)[C@H](OC(N)=O)[C@@H](OC)/C=C\C=C(/C)C(=O)NC(=CC1=O)C2=O
< 2 °C: all assays above

C[C@@H]1C[C@H]2O[C@@H]2/C=C\C=C\C(=O)Cc2c(Cl)c(O)cc(O)c2C(=O)O1 [RADICICOL]
< 2 °C: all assays above

COc1cc(O)c2c(c1)/C=C/CC[C@H](C)C(=O)CCC[C@H](C)OC2=O
< 2 °C: all assays above

C[C@H]1CCCC(=O)[C@@H](C)CC/C=C/c2cc(O)cc(O)c2C(=O)O1
< 2 °C: all assays above

COc1cc2c(c(OC)c1)C(=O)O[C@@H](C)CCC[C@@H](O)[C@@H](C)CC/C=C/2
< 2 °C: all assays above
